Experimental data taken from ChEMBL document CHEMBL1138767, “Macrocyclic inhibitors for peptide deformylase: a structure-activity relationship study of the ring size” (J Med Chem, 2004).
In brackets after ≈: the same amount, converted by molar mass.

Legend:
[1] = target: T1, Peptide deformylase (Escherichia coli) (UniProt Q9JN24); assay: Inhibition constant against Escherichia coli Peptide deformylase (PDF)
T1 sequence (whole entry): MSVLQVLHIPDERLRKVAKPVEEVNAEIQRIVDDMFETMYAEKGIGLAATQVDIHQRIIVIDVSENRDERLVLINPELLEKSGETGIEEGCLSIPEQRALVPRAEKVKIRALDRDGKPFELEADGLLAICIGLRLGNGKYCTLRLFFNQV

Peptide deformylase [2] = target: T2, Peptide deformylase (Escherichia coli, UniProt Q9JN24); assay: Inhibitory effect against Escherichia coli peptide deformylase (PDF) by DPPI assay
T2 sequence (Q9JN24 whole entry): T1 sequence (whole entry)
Summary of the method: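 E. coli PDF (Co(II) cofactor) assayed continuously at room temperature in 50 mM Hepes, 10 mM NaCl, 5 mM DTT, pH 7.0. Read at 360 nm, initial rates from <30 s, no-PDF background subtracted. K_I from Michaelis–Menten fit.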

Peptide deformylase [3] = target: T2, Peptide deformylase; assay: Inhibitory effect against Escherichia coli peptide deformylase (PDF) by AAP assay
Summary of the method: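 E. coli PDF (Co(II) cofactor) 8 nM preincubated with 0–300 nM inhibitor 2 h on ice in 50 mM Hepes pH 7.0, 150 mM NaCl, 100 μM BSA. Reaction started at room temperature with 80 μM f-ML-pNA for 10 min, heat-quenched at 95 °C, then coupled with AAP. A405 measured, no-PDF background subtracted, conversion <20%. K_I* from Michaelis–Menten fit.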

Bacillus subtilis = assay: The compound was tested in vitro for antibacterial activity against Bacillus subtilis
Escherichia coli = assay: The compound was tested in vitro for antibacterial activity against Escherichia coli; type: functional
Summary of the method: (§1)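 Broth microdilution per NCCLS M7-A5 in cation-adjusted Mueller–Hinton broth; 5% lysed horse blood added for streptococci, Haemophilus Test Medium for Haemophilus. Inoculum ~5 × 10^5 CFU/mL from 16–20 h plate cultures. Twofold dilutions, final 0.03–32 µg/mL. Incubated 16–20 h at 35–37 °C (Haemophilus and Streptococcus: 24 h, 5% CO2). MIC is the lowest concentration with no visible growth, read visually.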

[4] = target: T1, Peptide deformylase (Escherichia coli); assay: The inhibition constant was measured against Escherichia coli PDF (Peptide deformylase) by diluting a preformed EI* complex into a assay buffer containing f-Met-Lys-AMC and DPPI
Summary of the method: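 E. coli PDF (Co(II) form) at 40–160 nM and inhibitor at 80–200 nM, preincubated 2 h on ice in 50 mM Hepes pH 7.0, 10 mM NaCl, 5 mM DTT with 100 µM BSA. Then diluted 10-fold into the same buffer with 270 µM f-Met-Lys-AMC and 0.1 U DPPI. Recovery of activity followed continuously at 360 nm; k6 taken from progress curves.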

Streptococcus pneumoniae [5] = assay: The compound was tested in vitro for antibacterial activity against Streptococcus pneumoniae (ATCC 6303); type: functional; summary of the method: as §1
[6] = target: Stromelysin-1 (Homo sapiens) (UniProt P08254); assay: Inhibition of MMP-3 (matrix metalloprotease) at 10 uM
Summary of the method: (§2)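 Human MMP-1, -2, -3 or -9 (0.10 µg, added last to start the reaction) in 100 mM Tris, 100 mM NaCl, 10 mM CaCl2, 0.04% Brij-35. Contained 15 µM fluorogenic peptide substrate (Mca-P-K-G-Dpa-A-R-NH2 for MMP-1/-2) and inhibitor at 0, 1 or 10 µM. Remaining activity monitored continuously by fluorescence, excitation 320 nm, emission 405 nm.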

Streptococcus pneumoniae [7] = assay: The compound was tested in vitro for antibacterial activity against Streptococcus pneumoniae (ATCC 6301); type: functional; summary of the method: as §1
[8] = target: 72 kDa type IV collagenase (Homo sapiens) (UniProt P08253); assay: Inhibition of MMP-2 (matrix metalloprotease) at 1 uM; summary of the method: as §2
[9] = target: T3, Interstitial collagenase (Homo sapiens) (UniProt P03956); assay: Inhibition of MMP-1 (matrix metalloprotease) at 1 uM; summary of the method: as §2
T3 sequence (whole entry): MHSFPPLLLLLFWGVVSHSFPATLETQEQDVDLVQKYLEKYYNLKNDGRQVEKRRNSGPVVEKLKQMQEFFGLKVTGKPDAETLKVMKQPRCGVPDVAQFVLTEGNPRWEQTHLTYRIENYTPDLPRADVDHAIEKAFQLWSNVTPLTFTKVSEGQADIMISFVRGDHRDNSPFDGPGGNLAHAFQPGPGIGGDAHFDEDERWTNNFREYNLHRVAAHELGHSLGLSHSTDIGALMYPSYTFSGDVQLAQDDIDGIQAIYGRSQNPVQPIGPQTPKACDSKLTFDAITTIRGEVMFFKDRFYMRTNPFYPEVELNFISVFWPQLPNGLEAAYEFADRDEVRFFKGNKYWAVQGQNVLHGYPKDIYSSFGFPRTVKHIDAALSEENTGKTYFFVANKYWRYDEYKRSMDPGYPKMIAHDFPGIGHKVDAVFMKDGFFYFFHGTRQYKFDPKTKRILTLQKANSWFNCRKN

Moraxella catarrhalis = assay: The compound was tested in vitro for antibacterial activity against Moraxella catarrhalis (ATCC 37054); type: functional; summary of the method: as §1
Haemophilus influenzae = assay: The compound was tested in vitro for antibacterial activity against Haemophilus influenzae (ATCC 31517); type: functional; summary of the method: as §1
Streptococcus pneumoniae [10] = assay: The compound was tested in vitro for antibacterial activity against Streptococcus pneumoniae (ATCC 49619); type: functional; summary of the method: as §1
[11] = target: T3, Interstitial collagenase (Homo sapiens); assay: Inhibition of MMP-1 (matrix metalloprotease) at 10 uM; summary of the method: as §2
[12] = target: Matrix metalloproteinase-9 (Homo sapiens) (UniProt P14780); assay: Inhibition of MMP-9 (matrix metalloprotease) at 10 uM; summary of the method: as §2
Enterococcus faecalis = assay: The compound was tested in vitro for antibacterial activity against Enterococcus faecalis(ATCC 29212); type: functional; summary of the method: as §1
[13] = target: Stromelysin-1 (Homo sapiens) (UniProt P08254); assay: Inhibition of MMP-3 (matrix metalloprotease) at 1 uM; summary of the method: as §2
[14] = target: 72 kDa type IV collagenase (Homo sapiens) (UniProt P08253); assay: Inhibition of MMP-2 (matrix metalloprotease) at 10 uM; summary of the method: as §2
Staphylococcus aureus = assay: The compound was tested in vitro for antibacterial activity against Staphylococcus aureus (ATCC 29213); type: functional; summary of the method: as §1
[15] = target: Matrix metalloproteinase-9 (Homo sapiens) (UniProt P14780); assay: Inhibition of MMP-9 (matrix metalloprotease) at 1 uM; summary of the method: as §2

Matrix metalloproteinase-9 (Homo sapiens), sequence (P14780 whole entry): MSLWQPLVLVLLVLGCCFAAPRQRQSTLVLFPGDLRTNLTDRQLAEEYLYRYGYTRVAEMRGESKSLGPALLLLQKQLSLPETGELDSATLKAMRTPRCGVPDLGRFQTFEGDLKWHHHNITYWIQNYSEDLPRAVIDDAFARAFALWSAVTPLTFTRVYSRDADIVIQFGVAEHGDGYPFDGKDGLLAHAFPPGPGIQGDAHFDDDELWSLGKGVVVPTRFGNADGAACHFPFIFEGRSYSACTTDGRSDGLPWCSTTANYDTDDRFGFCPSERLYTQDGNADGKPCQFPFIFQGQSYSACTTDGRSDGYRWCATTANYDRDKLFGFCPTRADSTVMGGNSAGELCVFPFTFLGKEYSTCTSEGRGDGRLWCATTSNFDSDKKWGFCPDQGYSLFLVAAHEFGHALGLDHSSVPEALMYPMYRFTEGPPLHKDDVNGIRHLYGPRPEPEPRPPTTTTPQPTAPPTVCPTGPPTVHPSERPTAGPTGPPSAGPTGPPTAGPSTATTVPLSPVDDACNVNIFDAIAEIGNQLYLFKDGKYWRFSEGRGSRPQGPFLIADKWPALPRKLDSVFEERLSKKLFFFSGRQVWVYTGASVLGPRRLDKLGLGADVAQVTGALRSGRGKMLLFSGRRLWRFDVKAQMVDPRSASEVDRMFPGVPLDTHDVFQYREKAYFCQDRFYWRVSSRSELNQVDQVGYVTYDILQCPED
Stromelysin-1 (Homo sapiens), sequence (P08254 100-477 limits assumed): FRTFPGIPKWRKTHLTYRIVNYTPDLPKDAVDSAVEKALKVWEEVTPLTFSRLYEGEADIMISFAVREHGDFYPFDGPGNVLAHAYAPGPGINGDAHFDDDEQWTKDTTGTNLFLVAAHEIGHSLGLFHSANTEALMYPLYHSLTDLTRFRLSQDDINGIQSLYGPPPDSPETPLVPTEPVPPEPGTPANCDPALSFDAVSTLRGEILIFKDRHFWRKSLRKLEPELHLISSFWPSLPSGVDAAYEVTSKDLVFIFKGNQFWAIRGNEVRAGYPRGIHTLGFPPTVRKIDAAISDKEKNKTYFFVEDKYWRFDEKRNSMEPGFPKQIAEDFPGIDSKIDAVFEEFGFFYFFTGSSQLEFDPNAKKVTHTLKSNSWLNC
72 kDa type IV collagenase (Homo sapiens), sequence (P08253 110-660 limits assumed): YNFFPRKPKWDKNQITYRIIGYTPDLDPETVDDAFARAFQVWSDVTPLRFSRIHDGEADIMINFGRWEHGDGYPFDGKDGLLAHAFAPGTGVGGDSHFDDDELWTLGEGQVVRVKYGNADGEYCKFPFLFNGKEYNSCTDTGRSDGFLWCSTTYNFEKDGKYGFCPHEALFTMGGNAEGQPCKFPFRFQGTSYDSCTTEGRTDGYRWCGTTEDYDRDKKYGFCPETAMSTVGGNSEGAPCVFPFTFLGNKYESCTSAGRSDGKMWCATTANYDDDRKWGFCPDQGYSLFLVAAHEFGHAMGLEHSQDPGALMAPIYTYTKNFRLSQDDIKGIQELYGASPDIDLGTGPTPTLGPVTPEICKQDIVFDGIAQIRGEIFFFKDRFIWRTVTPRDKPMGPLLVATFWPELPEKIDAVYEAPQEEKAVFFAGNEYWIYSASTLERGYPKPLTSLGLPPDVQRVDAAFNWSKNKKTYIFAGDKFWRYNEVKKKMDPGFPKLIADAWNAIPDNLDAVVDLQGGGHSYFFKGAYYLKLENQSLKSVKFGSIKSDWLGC

SMILES | K5 [1] | Ki (Peptide deformylase [2]) [µM] | Ki (Peptide deformylase [3]; read-out: Ki) [µM] | MIC90 (Bacillus subtilis) [mg/L] | MIC90 (Escherichia coli) [mg/L] | K6 [4] | inhibition [6] [%] | inhibition [8] [%] | inhibition [9] [%] | inhibition [11] [%] | inhibition [12] [%] | inhibition [13] [%] | inhibition [14] [%] | inhibition [15] [%] | further results
CC(C)(C)[C@@H]1NC(=O)[C@@H](CN(O)C=O)CCCCCCCCCCCNC1=O | 0.5 min⁻¹ | 0.077 | 0.00022 | 0.08 (≈ 0.201 µM) | > 24 | 0.0015 min⁻¹ |  |  |  |  |  |  |  |  | 
CC(C)(C)[C@@H]1NC(=O)[C@@H](CN(O)C=O)CCCCCCCCCNC1=O | 1.2 min⁻¹ | 0.109 | 0.00033 | 0.7 (≈ 1.89 µM) |  | 0.0038 min⁻¹ | 9 | 4 | 7 | 14 | 9 | 3 | 8 | 5 | MIC90 (Streptococcus pneumoniae [5]): 2 mg/L (≈ 5.41 µM); MIC90 (Streptococcus pneumoniae [7]): 4 mg/L (≈ 10.8 µM); MIC90 (Moraxella catarrhalis): 0.62 mg/L (≈ 1.68 µM); MIC90 (Haemophilus influenzae): 0.5 mg/L (≈ 1.35 µM); MIC90 (Streptococcus pneumoniae [10]): 4 mg/L (≈ 10.8 µM); MIC90 (Enterococcus faecalis): > 32 mg/L; MIC90 (Staphylococcus aureus): 16 mg/L (≈ 43.3 µM)
CCCCCCNC(=O)[C@H](CCCCN)NC(=O)[C@H](CCCCC)CN(O)C=O | No Slow-Binding Behaviour |  |  |  |  | No Slow-Binding Behaviour | 99 | 73 | 50 | 100 | 94 | 81 | 98 | 61 | Ki (Peptide deformylase [3]): No Slow-Binding Behaviour
NCCCC[C@@H]1NC(=O)[C@@H](CN(O)C=O)CCCCCCCCCCCCCCNC1=O | 0.11 min⁻¹ |  | 0.036 | > 32 | > 32 | 0.018 min⁻¹ | 6 | 6 | 1 | 7 | 5 | 0 | 15 | 4 | MIC90 (Streptococcus pneumoniae [5]): > 32 mg/L; MIC90 (Streptococcus pneumoniae [7]): > 32 mg/L; MIC90 (Moraxella catarrhalis): 1 mg/L (≈ 2.2 µM); MIC90 (Haemophilus influenzae): 32 mg/L (≈ 70.4 µM); MIC90 (Streptococcus pneumoniae [10]): > 32 mg/L; MIC90 (Enterococcus faecalis): 32 mg/L (≈ 70.4 µM); MIC90 (Staphylococcus aureus): 32 mg/L (≈ 70.4 µM)
CC(=O)NCCCC[C@@H]1NC(=O)[C@@H](CN(O)C=O)CCCCCCCCCNC1=O | 0.28 min⁻¹ | 0.71 | 0.012 |  |  | 0.0048 min⁻¹ | 8 | 17 | 3 | 13 | 8 | 0 | 20 | 8 | 
CC(C)(C)[C@@H]1NC(=O)[C@@H](CN(O)C=O)CCCCCCCCCCNC1=O | 1.6 min⁻¹ | 0.096 | 0.00023 | 0.2 (≈ 0.521 µM) | > 12 | 0.0037 min⁻¹ |  |  |  |  |  |  |  |  | 
CCCC[C@H](CN(O)C=O)C(=O)N[C@@H](CCCCN)C(=O)Nc1ccccc1 | No Slow-Binding Behaviour | 0.023 |  |  |  | No Slow-Binding Behaviour | 73 | 34 | 50 | 97 | 89 | 68 | 55 | 54 | Ki (Peptide deformylase [3]): No Slow-Binding Behaviour
CC(C)(C)[C@@H]1NC(=O)[C@@H](CN(O)C=O)CCCCCCCCNC1=O | 0.02 min⁻¹ | 0.063 | 0.0137 | 1.4 (≈ 3.94 µM) | > 24 | 0.0061 min⁻¹ | 20 | 10 | 0 | 1 | 11 | 3 | 15 | 8 | 
CC(C)(C)[C@@H]1NC(=O)[C@@H](CN(O)C=O)CCCCCCCCCCCCCCNC1=O | 1 min⁻¹ |  | 0.025 | ~16 (≈ 36.4 µM) | > 24 | 0.01 min⁻¹ | 4 | 0 | 7 | 8 | 6 | 3 | 0 | 4 | MIC90 (Streptococcus pneumoniae [5]): 4 mg/L (≈ 9.1 µM); MIC90 (Streptococcus pneumoniae [7]): 8 mg/L (≈ 18.2 µM); MIC90 (Moraxella catarrhalis): < 0.03 mg/L; MIC90 (Haemophilus influenzae): > 32 mg/L; MIC90 (Streptococcus pneumoniae [10]): 8 mg/L (≈ 18.2 µM); MIC90 (Enterococcus faecalis): > 32 mg/L; MIC90 (Staphylococcus aureus): > 32 mg/L
CCCC[C@H](CN(O)C=O)C(=O)N[C@H](C(=O)N(C)C)C(C)(C)C | No Slow-Binding Behaviour | 0.011 |  |  |  | No Slow-Binding Behaviour |  |  |  |  |  |  |  |  | Ki (Peptide deformylase [3]): No Slow-Binding Behaviour
NCCCC[C@@H]1NC(=O)[C@@H](CN(O)C=O)CCCCCCCCCNC1=O | 0.12 min⁻¹ | 0.092 | 0.003 | ~8 (≈ 20.8 µM) | 4 (≈ 10.4 µM) | 0.0042 min⁻¹ |  |  |  |  |  |  |  |  | 
